In test [1] the target is T1, Proteinase-activated receptor 1 (Homo sapiens) (UniProt P25116).
T1 sequence (whole entry): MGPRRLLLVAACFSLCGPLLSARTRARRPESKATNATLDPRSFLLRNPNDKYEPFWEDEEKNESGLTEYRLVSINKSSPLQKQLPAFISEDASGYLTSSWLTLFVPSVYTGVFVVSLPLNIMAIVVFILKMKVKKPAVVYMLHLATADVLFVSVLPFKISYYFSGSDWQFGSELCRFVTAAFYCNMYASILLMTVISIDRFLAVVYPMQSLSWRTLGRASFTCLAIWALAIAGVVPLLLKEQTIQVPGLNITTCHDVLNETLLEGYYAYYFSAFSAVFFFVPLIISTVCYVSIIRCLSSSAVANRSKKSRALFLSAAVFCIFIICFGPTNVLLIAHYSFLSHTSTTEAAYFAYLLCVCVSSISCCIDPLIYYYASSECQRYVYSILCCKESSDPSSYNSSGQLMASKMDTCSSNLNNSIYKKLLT
In words: Antagonist activity at PAR1 in human EAhy926 cells assessed as inhibition of TFLLRN-NH2-induced intracellular calcium mobilization at 10 uM pretreated for 15 mins followed by TFLLRN-NH2 addition measured at 5 secs interval for 250 secs by Fluo-4/AM dye based fluorescence assay. It is filed as functional, cell-based.

For test [2], the target named is T2, Proteinase-activated receptor 2 (Homo sapiens, UniProt P55085).
T2 sequence (P55085 whole entry): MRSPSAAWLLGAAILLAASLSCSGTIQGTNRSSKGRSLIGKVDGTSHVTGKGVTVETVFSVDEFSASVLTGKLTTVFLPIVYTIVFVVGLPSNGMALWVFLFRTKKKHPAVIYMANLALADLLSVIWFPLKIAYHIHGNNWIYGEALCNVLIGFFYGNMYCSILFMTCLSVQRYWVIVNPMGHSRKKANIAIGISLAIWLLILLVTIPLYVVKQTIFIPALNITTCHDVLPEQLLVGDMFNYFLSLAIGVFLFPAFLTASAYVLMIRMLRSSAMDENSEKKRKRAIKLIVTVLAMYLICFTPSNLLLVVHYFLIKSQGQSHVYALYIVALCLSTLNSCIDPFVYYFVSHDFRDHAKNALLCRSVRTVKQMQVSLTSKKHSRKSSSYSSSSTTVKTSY
In words: Antagonist activity at PAR2 in human EAhy926 cells assessed as inhibition of SLIGKV-NH2-induced intracellular calcium mobilization pretreated for 15 mins followed by SLIGKV-NH2 addition measured at 5 secs interval for 250 secs by Fluo-4/AM dye based fluorescence assay. It counts as functional, cell-based. The method in brief: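 EA.hy926 monolayers (25,000 cells/well, 40–48 h) were loaded with 2 µM Fluo-4/AM for 40–50 min at 37 °C in HBSS-HEPES with 2.5 mM probenecid, pH 7.4. Antagonist in 10% DMSO vehicle was added for 15 min at 37 °C, then SLIGKV-NH2 (5 µM for curves, 3.16 µM for selectivity). Read at ex485/em525, 20 basal scans. Peak RFU/basal was normalised to a same-column vehicle well; curves from ≥3 repeats fitted by 4-parameter regression.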

Test [3] deals with T1, Proteinase-activated receptor 1 (Homo sapiens). Nature of the test: Negative allosteric modulation of PAR1 in human EAhy926 cells assessed as inhibition of TFLLRN-NH2-induced intracellular calcium mobilization at 10 uM pretreated for 20 to 30 mins followed by compound washout and subsequent incubation for 10 mins prior to TFLLRN-NH2 addition measured at 5 secs interval for 250 secs by Fluo-4/AM dye based fluorescence assay. It is filed as functional, cell-based. In a few lines: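 EA.hy926 cells grown 40–48 h to confluence, loaded with Fluo-4/AM in HBSS-HEPES with 2.5 mM probenecid for 40–50 min at 37 °C, washed. Antagonist or vehicle (10% DMSO) added for 20–30 min, then washed twice with buffer, 10 min at 37 °C each. TFLLRN-NH2 (5 μM) added; emission 525 nm (ex 485) read against basal.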

Test [4] addresses T3, Proteinase-activated receptor 1 (Homo sapiens, UniProt P25116).
T3 sequence (P25116 whole entry): T1 sequence (whole entry)
In words: (§1) Antagonist activity at PAR1 in human EAhy926 cells assessed as inhibition of TFLLRN-NH2-induced intracellular calcium mobilization pretreated for 15 mins followed by TFLLRN-NH2 addition measured at 5 secs interval for 250 secs by Fluo-4/AM dye based fluorescence assay. It counts as functional, cell-based. The method in brief: (§2)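 EA.hy926 cells were used at passage 2–11, seeded at 25,000/well and grown 40–48 h at 37 °C to >80% confluence. Cells were loaded with Fluo-4/AM (2 μM) in HBSS-HEPES containing 2.5 mM probenecid, pH 7.4, for 40–50 min, then washed twice. Antagonist in 10% DMSO vehicle was added for 15 min at 37 °C before agonist. Agonist was 5 μM TFLLRN-NH₂; ex 485/em 525 nm.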
For orientation: Calcium assays in cells follow changes in intracellular calcium, usually with a dye or a luminescent sensor.

The target in test [5] is T1, Proteinase-activated receptor 1 (Homo sapiens). The description is as §1. Set-up: concentration or dose not given beside the values. It counts as functional, cell-based. In a few lines:
as §2

The target is the same in test [6]. It counts as functional, cell-based. As to conditions: 0.316 uM.
For test [7], the target named is Proteinase-activated receptor 2 (Homo sapiens) (UniProt P55085). It counts as functional, cell-based. The following applies: 0.316 uM.
For test [8], the target named is T1, Proteinase-activated receptor 1 (Homo sapiens). As to conditions: 0.316 uM.
Test [9] concerns the target Proteinase-activated receptor 2 (Homo sapiens) (UniProt P55085). Nature of the test: Antagonist activity at PAR2 in human EAhy926 cells assessed as inhibition of SLIGKV-NH2-induced intracellular calcium mobilization at 10 uM pretreated for 15 mins followed by SLIGKV-NH2 addition measured at 5 secs interval for 250 secs by Fluo-4/AM dye based fluorescence assay. It counts as functional, cell-based. The method in brief: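 EA.hy926 monolayers were Fluo-4/AM-loaded (2 μM, with 2.5 mM probenecid in HBSS-HEPES) and pretreated 15 min at 37 °C with 10 μM antagonist in 10% DMSO vehicle. They were then stimulated with 3.16 μM SLIGKV-NH₂. Fluorescence (485/525 nm) was read every 5 s. The peak rise over basal, divided by basal, was normalized to the vehicle well.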

Activity calls are given as the source filed them. The calls are words filed in the database; no cut-off is given here.

In the case of `CC[C@H](C)[C@H](NC(=O)[C@H](CC1CCCCC1)NC(=O)c1ccno1)C(=O)NCc1ccccc1OC`, the inhibition (commonly the change of the read-out against control, counted positive when it falls) in [1] is “inactive”. Moreover, the IC50 in test [2] was found to be 1700 nM.
For `Clc1ccc(Cn2c(Cc3ccccc3)nc3ccccc32)cc1`, in test [1], the inhibition result was “inactive”.
`CC(C)CC(=O)Nc1cccc(NC(=O)c2ccccc2Br)c1`: the inhibition entry in test [3] is “Active”. Besides, the IC50 in test [4] (read-out: IC50) was 3.16 µM. In [5], the inhibition was 74%.
For the compound `NCC[C@H](NC(=O)[C@H](Cc1ccc(F)c(F)c1)NC(=O)Nc1ccc2c(CN3CCCC3)nn(Cc3c(Cl)cccc3Cl)c2c1)C(=O)NCc1ccccc1`, the inhibition entry in [6] was “Active”. Also, the inhibition entry in [7] is “inactive”. In addition, the IC50 in [4] (read-out: IC50) was 0.02 µM.
As to `CCOC(=O)N[C@@H]1CC[C@@H]2[C@@H](C1)C[C@H]1C(=O)O[C@H](C)[C@H]1[C@H]2/C=C/c1ccc(-c2cccc(F)c2)cn1`, the inhibition result in [8] and in [7] was “inactive” in each case.
For `CCCCC(=O)Nc1cccc(NC(=O)c2ccccc2Br)c1`, the inhibition in [5] turned out to be 49%.
On to `CCCC(=O)Nc1cccc(NC(=O)c2ccccc2Br)c1`, for which, in test [3], the inhibition result is “Active”. The IC50 in test [4] (read-out: IC50) came to 0.85 µM. In addition, the inhibition entry in [9] is “inactive”.
As to `CCCC(=O)Nc1cccc(NC(=O)c2ccccc2N=[N+]=[N-])c1`, in test [4] (read-out: IC50), the IC50 was determined as 94 µM. Further, the inhibition in test [5] was found to be 77%.
For the compound `CCCCNc1cccc(NC(=O)c2ccccc2Br)c1`, the inhibition result in test [3] was “Active”. Besides, the IC50 in test [4] (read-out: IC50) turned out to be 0.97 µM. In [9], the inhibition entry is “inactive”.
On to `C#CCCC(=O)NCC[C@H](NC(=O)[C@H](Cc1ccc(F)c(F)c1)NC(=O)Nc1ccc2c(CN3CCCC3)nn(Cc3c(Cl)cccc3Cl)c2c1)C(=O)NCc1ccccc1`, for which the IC50 in [4] (read-out: pIC50 (converted)) is 0.316 µM. Further, the inhibition in [5] turned out to be 76%.
With `CCC(=O)Nc1cccc(NC(=O)c2ccccc2Br)c1`, the IC50 is 3.3 to 3.31 µM in [4] (read-out: IC50) and 3.16 µM in test [4] (read-out: pIC50 (converted)). Also, in test [5], the inhibition was 68%.
On to `C#CCCC(=O)Nc1cccc(NC(=O)c2ccccc2Br)c1`, for which the IC50 in test [4] (read-out: IC50) was 81 µM; in [4] (read-out: pIC50 (converted)), 100 µM. Besides, the inhibition in [5] is 79%.
Turning to `CCOc1cc2c(c(F)c1OCC)C(=N)N(CC(=O)c1cc(N3CCOCC3)c(OC)c(C(C)(C)C)c1)C2` [ATOPAXAR], the inhibition result in [7] was “inactive”. Further, in test [4] (read-out: IC50), the IC50 came to 0.033 µM. In addition, the inhibition in [5] was determined as 94%.

Source of the values: ChEMBL document CHEMBL4219243, “Characterization of Protease-Activated Receptor (PAR) ligands: Parmodulins are reversible allosteric inhibitors of PAR1-driven calcium mobilization in endothelial cells” (Bioorg Med Chem, 2018).
